Laboratory results taken from article PMC6392825 (ChemistryOpen, 2019).
In brackets after ≈: the same amount, converted by molar mass.

Columns and labels:
[1] = Water solubility, shake flask method, 0.1 M phosphate buffer pH 6.8; type: physicochemical; conditions: 37 °C, pH 6.8, aqueous buffer, thermodynamic from solid
[2] = Chemical antioxidant capacity, FRAP assay
HepG2 [3] = assay: Cytotoxicity, mitochondrial activity; type: cell-based; conditions: Homo sapiens, HepG2, 72 h, read-out: IC50 MTT
Summary of the method: (§1)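 Seeded at 20000 cells/well in DMEM and grown 24 h at 37 °C, 10% CO2. Medium was then replaced with serum-free medium holding test compound (25 mM DMSO stock) at various concentrations for 72 h, in triplicate; doxorubicin was the positive control. MTT (5 mg/mL stock in PBS) added for 2 h, formazan dissolved in DMSO, A570. IC50 derived from % surviving cells, reported as mean ± SD combined with SRB data.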

HT‐29 [4] = assay: Cytotoxicity, mitochondrial activity; type: cell-based; conditions: Homo sapiens, HT-29, 72 h, read-out: IC50 MTT
Summary of the method: as §1

Caco‐2 [5] = assay: Cytotoxicity, mitochondrial activity; type: cell-based; conditions: Homo sapiens, Caco-2, 72 h, read-out: IC50 MTT
Summary of the method: as §1

EA.hy926 [6] = assay: Cytotoxicity, mitochondrial activity; type: cell-based; conditions: Homo sapiens, EA.hy 926, 72 h, read-out: IC50 MTT
Summary of the method: as §1

HepG2 [7] = assay: Cell growth inhibition, protein content; type: cell-based; conditions: Homo sapiens, HepG2, 72 h, read-out: IC50 SRB
Summary of the method: (§2)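 Cell lines from ATCC, grown in DMEM+glutamax with 1% NEAA, 1% P/S and 10% FBS at 37 °C, 10% CO2. Seeded at 20000 cells/well for 24 h, then exposed to test compound (25 mM DMSO stock) for three days. Fixed with cold TCA for 1 h at 4 °C, stained 30 min with 0.4% SRB in 1% acetic acid, dissolved in 10 mM Tris, A490. Triplicate; IC50 given as mean ± SD combined with MTT data (n ≥ 3).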

HT‐29 [8] = assay: Cell growth inhibition, protein content; type: cell-based; conditions: Homo sapiens, HT-29, 72 h, read-out: IC50 SRB
Summary of the method: as §2

Caco‐2 [9] = assay: Cell growth inhibition, protein content; type: cell-based; conditions: Homo sapiens, Caco-2, 72 h, read-out: IC50 SRB
Summary of the method: as §2

EA.hy926 [10] = assay: Cell growth inhibition, protein content; type: cell-based; conditions: Homo sapiens, EA.hy 926, 72 h, read-out: IC50 SRB
Summary of the method: as §2

HepG2 [11] = assay: Intracellular ROS assay; type: cell-based; conditions: for change of intracellular ROS in words: HepG2, vs untreated control, 10 and 1 μM; for activity at 1 µM / activity at 10 µM: Homo sapiens, HepG2, read-out: Intracellular ROS, percentage compared to the untreated control cells (ROS/SRB)
Summary of the method: (§3)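 Cells seeded at 20000/well and grown 24 h at 37 °C, 10% CO2, then treated with test compound at 10 and 1 μM in serum-free medium. NAC and doxorubicin served as controls. After a PBS wash, cells were loaded with 20 μM DCFH-DA for 30 min, washed, and held 1 h in phenol red-free DMEM. Fluorescence read at ex 485/em 535 nm and normalized to SRB in the same well. Reported as % of untreated control, n ≥ 3, two-tailed t-test with unequal variances.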

HT‐29 [12] = assay: Intracellular ROS assay; type: cell-based; conditions: for change of intracellular ROS in words: HT‐29, vs untreated control, 10 and 1 μM; for activity at 1 µM / activity at 10 µM: Homo sapiens, HT-29, read-out: Intracellular ROS, percentage compared to the untreated control cells (ROS/SRB)
Summary of the method: as §3

Caco‐2 [13] = assay: Intracellular ROS assay; type: cell-based; conditions: for change of intracellular ROS in words: Caco‐2, vs untreated control, 10 and 1 μM; for activity at 1 µM / activity at 10 µM: Homo sapiens, Caco-2, read-out: Intracellular ROS, percentage compared to the untreated control cells (ROS/SRB)
Summary of the method: as §3

EA.hy926 [14] = assay: Intracellular ROS assay; type: cell-based; conditions: for activity at 1 µM / activity at 10 µM: Homo sapiens, EA.hy 926, read-out: Intracellular ROS, percentage compared to the untreated control cells (ROS/SRB)
Summary of the method: as §3

SMILES | solubility at 90 min [1] [µM] | solubility at 24 h [1] [µM] | IC50 (HepG2 [7]) [µM] | IC50 (Caco‐2 [9]) [µM] | FRAP (Trolox equivalent per μM) [2] [Trolox equivalent per μM] | FRAP (curcumin equivalent per μM) [2] | IC50 (HepG2 [3]) [µM] | IC50 (HT‐29 [4]) [µM] | IC50 (Caco‐2 [5]) [µM] | IC50 (EA.hy926 [6]) [µM] | IC50 (HT‐29 [8]) [µM] | IC50 (EA.hy926 [10]) [µM] | activity at 1 µM (HepG2 [11]) [%] | activity at 10 µM (HepG2 [11]) [%] | activity at 1 µM (HT‐29 [12]) [%] | activity at 10 µM (HT‐29 [12]) [%] | activity at 1 µM (Caco‐2 [13]) [%] | activity at 10 µM (Caco‐2 [13]) [%] | activity at 1 µM (EA.hy926 [14]) [%] | activity at 10 µM (EA.hy926 [14]) [%] | further results
COc1cc(/C=C/C(=O)/C=C(O)/C=C/c2ccccn2)ccc1O [3 b, (1E,4Z,6E)‐5‐Hydroxy‐1‐(4‐hydroxy‐3‐methoxyphenyl)‐7‐(pyridin‐2‐yl)hepta‐1,4,6‐triene‐3‐one] | 9.9 ± 0.4 (≈ 3.2 µg/mL) | 11.6 ± 0.6 (≈ 3.75 µg/mL) | 20.6 ± 1.4 | 25.8 ± 1.1 | 0.41 | 0.40 curcumin equivalent per μM | 24.6 ± 4.8 | 34.3 ± 2.7 | 22.3 ± 0.9 | 1.1 ± 0.1 | 34.8 ± 1.2 | 3.1 | 108 ± 6.7 | 91.9 ± 9.2 | 80.8 ± 2.5 | 93.6 ± 3.1 | 92.7 ± 5.4 | 99.7 ± 6.2 | 100 ± 7 | 127 ± 4.9 | –
COc1cc(/C=C/C(=O)/C=C(O)/C=C/c2cccc3cnccc23)ccc1O [3 e, (1E,4Z,6E)‐5‐Hydroxy‐1‐(4‐hydroxy‐3‐methoxyphenyl)‐7‐(isoquinolin‐5‐yl)hepta‐1,4,6‐triene‐3‐one] | 1.1 ± 0.2 (≈ 0.411 µg/mL) | 1.4 ± 0.2 (≈ 0.523 µg/mL) | 7.3 ± 0.3 | 17.7 ± 3 | 0.21 | 0.20 curcumin equivalent per μM | 4.7 ± 0.2 | 1.3 ± 0.5 | 6.9 ± 0.3 | 5.2 ± 0.2 | 10.7 ± 1.6 | 16.2 ± 0.6 | 103 ± 5.1 | 96.7 ± 4.3 | 80.6 ± 4.8 | 67.6 ± 5.1 | 92.8 ± 11.9 | 72.7 ± 5.1 | 96.3 ± 4.3 | 120 ± 4.4 | change of intracellular ROS in words (Caco‐2 [13]): significantly decreased ROS production
O=C1O[C@H]([C@@H](O)CO)C(O)=C1O [Ascorbic acid, ascorbic acid, reference compound] | – | – | – | – | 0.60 | 0.57 curcumin equivalent per μM | – | – | – | – | – | – | – | – | – | – | – | – | – | – | –
CC(=O)N[C@@H](CS)C(=O)O [NAC, N‐acetyl‐L‐cysteine, reference compound] | – | – | – | – | – | – | – | – | – | – | – | – | 77.1 ± 7.8 | 63.1 ± 4.3 | 82.7 ± 3.4 | 75.3 ± 3.3 | 83.7 ± 6.2 | 83.5 ± 5.1 | 84.2 ± 4.8 | 76.6 ± 8.3 | change of intracellular ROS in words (HepG2 [11]): significant decrease in ROS generation; change of intracellular ROS in words (HT‐29 [12]): significant decrease in ROS generation; change of intracellular ROS in words (Caco‐2 [13]): significant decrease in ROS generation; change of intracellular ROS in words (EA.hy926 [14]; EA.hy926, vs untreated control, 10 and 1 μM): significant decrease in ROS generation
Cc1c(C)c2c(c(C)c1O)CCC(C)(C(=O)O)O2 (stereo not drawn) [Trolox, reference compound] | – | – | – | – | – | 1.00 curcumin equivalent per μM | – | – | – | – | – | – | – | – | – | – | – | – | – | – | –
Cc1c(C)c2c(c(C)c1O)CC[C@@](C)(CCC[C@H](C)CCC[C@H](C)CCCC(C)C)O2 [α‐Tocopherol, α‐tocopherol, reference compound] | – | – | – | – | 0.70 | 0.68 curcumin equivalent per μM | – | – | – | – | – | – | – | – | – | – | – | – | – | – | –

More lines, main results first:

solubility at 90 min [1] [µM] | solubility at 24 h [1] [µM] | IC50 (HepG2 [7]) [µM] | IC50 (Caco‐2 [9]) [µM] | SMILES | FRAP (Trolox equivalent per μM) [2] [Trolox equivalent per μM] | FRAP (curcumin equivalent per μM) [2] | IC50 (HepG2 [3]) [µM] | IC50 (HT‐29 [4]) [µM] | IC50 (Caco‐2 [5]) [µM] | IC50 (EA.hy926 [6]) [µM] | IC50 (HT‐29 [8]) [µM] | IC50 (EA.hy926 [10]) [µM] | activity at 1 µM (HepG2 [11]) [%] | activity at 10 µM (HepG2 [11]) [%] | activity at 1 µM (HT‐29 [12]) [%] | activity at 10 µM (HT‐29 [12]) [%] | activity at 1 µM (Caco‐2 [13]) [%] | activity at 10 µM (Caco‐2 [13]) [%] | activity at 1 µM (EA.hy926 [14]) [%] | activity at 10 µM (EA.hy926 [14]) [%] | further results
8.1 ± 1.6 (≈ 2.62 µg/mL) | 14.5 ± 1.1 (≈ 4.69 µg/mL) | 16.8 ± 0.9 | 25 ± 1.8 | COc1cc(/C=C/C(=O)/C=C(O)/C=C/c2cccnc2)ccc1O [3 a, (1E,4Z,6E)‐5‐Hydroxy‐1‐(4‐hydroxy‐3‐methoxyphenyl)‐7‐(pyridin‐3‐yl)hepta‐1,4,6‐triene‐3‐one] | 0.42 | 0.40 curcumin equivalent per μM | 14.1 ± 0.3 | 17.9 ± 0.1 | 14.6 ± 2 | 8.5 ± 0.4 | 20.9 ± 0.9 | 3.8 | 116 ± 12.8 | 82.3 ± 1.9 | 83.2 ± 3.2 | 89.9 ± 4.3 | 106 ± 8.4 | 120 ± 8.7 | 123 ± 9.5 | 95.5 ± 5.1 | change of intracellular ROS in words (HepG2 [11]): significantly decreased ROS signal; change of intracellular ROS in words (HT‐29 [12]): significantly decreased ROS signal; change of intracellular ROS in words (Caco‐2 [13]): significantly increased ROS production
3.6 ± 1.1 (≈ 1.34 µg/mL) | 4.4 ± 1.3 (≈ 1.64 µg/mL) | 55.4 ± 0.3 | 40.8 ± 1.6 | COc1cc(/C=C/C(=O)/C=C(O)/C=C/c2ccnc3ccccc23)ccc1O [3 d, (1E,4Z,6E)‐5‐Hydroxy‐1‐(4‐hydroxy‐3‐methoxyphenyl)‐7‐(quinolin‐4‐yl)hepta‐1,4,6‐triene‐3‐one] | 0.20 | 0.20 curcumin equivalent per μM | 44.8 ± 5.5 | 47 ± 1 | 46.3 ± 3.7 | 42.3 ± 1.2 | 47.2 ± 2.2 | 60.2 ± 10.4 | 90.7 ± 7.4 | 99.6 ± 11.7 | 71.3 ± 4.9 | 96.9 ± 8 | 94.2 ± 5 | 108 ± 4.4 | 95.6 ± 7 | 132 ± 6.5 | –
7.6 ± 0.9 (≈ 2.75 µg/mL) | 13.2 ± 0.3 (≈ 4.77 µg/mL) | 13.5 ± 1.1 | 37.9 ± 1.8 | COc1cc(/C=C/C(=O)/C=C(O)/C=C/c2c[nH]c3ccccc23)ccc1O [3 g, (1E,4Z,6E)‐5‐Hydroxy‐1‐(4‐hydroxy‐3‐methoxyphenyl)‐7‐(1H‐indol‐3‐yl)hepta‐1,4,6‐trien‐3‐one] | 0.44 | 0.42 curcumin equivalent per μM | 19.5 ± 0.6 | 12.9 ± 0.9 | 5.8 ± 0.3 | 19 ± 0.4 | 40.5 ± 4.3 | 45.1 ± 2.6 | 111 ± 14.5 | 104 ± 12 | 85.7 ± 1.3 | 90.4 ± 5.1 | 102 ± 11.3 | 111 ± 3.1 | 129 ± 9.2 | 92.7 ± 6.1 | –
5.3 ± 0.1 (≈ 1.68 µg/mL) | 5.4 ± 0.1 (≈ 1.71 µg/mL) | 10.2 ± 0.4 | 10.3 ± 0.1 | O=C(/C=C(O)/C=C/c1cccnc1)/C=C/c1c[nH]c2ccccc12 [3 h, (1E,4Z,6E)‐5‐Hydroxy‐1‐(1H‐indol‐3‐yl)‐7‐(pyridin‐3‐yl)hepta‐1,4,6‐trien‐3‐one] | 0.13 | 0.12 curcumin equivalent per μM | 5 ± 0.3 | 6.4 ± 0.8 | 6.7 ± 0.4 | 6.2 ± 0.3 | 34.6 ± 0.8 | 2.9 ± 0.1 | 115 ± 4.5 | 112 ± 4.9 | 82.3 ± 1.5 | 95.6 ± 4.2 | 111 ± 3.2 | 128 ± 8.2 | 97.9 ± 9.8 | 107 ± 5.3 | change of intracellular ROS in words (HepG2 [11]): significantly increased ROS production
7.8 ± 0.1 (≈ 2.47 µg/mL) | 7.7 ± 0.6 (≈ 2.44 µg/mL) | > 75 | 29.8 ± 2.3 | O=C(/C=C(O)/C=C/c1ccncc1)/C=C/c1c[nH]c2ccccc12 [3 i, (1E,4Z,6E)‐5‐Hydroxy‐1‐(1H‐indol‐3‐yl)‐7‐(pyridin‐4‐yl)hepta‐1,4,6‐trien‐3‐one] | 0.19 | 0.18 curcumin equivalent per μM | 48.5 ± 1.7 | 42 ± 1 | 47.1 ± 1.6 | 34.9 ± 1.3 | 64.2 ± 2.76 | > 75 | 125 ± 12 | 147 ± 12.8 | 73.3 ± 7.8 | 73.6 ± 5.3 | 101 ± 5.1 | 89.7 ± 8.9 | 106 ± 10.5 | 119 ± 2.9 | –
